Molecules are shown by their SMILES. Activity calls are given as the source filed them. The calls are words filed in the database; no cut-off is given here.

For assay [1], the system named is Rattus norvegicus. Put plainly: Percentage responding on LSD lever at dose 2.0 mg/kg. The assay is classed as functional. The method in brief: (§1)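 Male Sprague–Dawley rats (200-240 g, housed singly) trained in a two-lever operant task to discriminate ip saline from LSD tartrate 0.08 mg/kg. Reinforcement was 45 mg food pellets on an FR50 schedule, with 15-min daily training sessions. Test drugs were given 30 min before testing. A test ended at 50 responses on either lever or at 5 min; rats not completing 50 presses were scored disrupted and excluded.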

The species named for assay [2] is Rattus norvegicus. Put plainly: Compound was evaluated for the drug discrimination assay and the ED50 (potency) was determined. It counts as functional. The method in brief:
as §1

Assay [3] has as its system Rattus norvegicus. Nature of the assay: Percentage responding on LSD lever at dose 4.0 mg/kg. The assay is classed as functional. The method in brief:
as §1

For assay [4], the system named is Rattus norvegicus. Put plainly: Percentage responding on LSD lever at dose 16.0 mg/kg. It counts as functional. The method in brief:
as §1

Assay [5] deals with Rattus norvegicus. Put plainly: Percentage responding on LSD lever at dose 8.0 mg/kg. The assay is classed as functional. The method in brief:
as §1

In assay [6] the test system is Rattus norvegicus. Put plainly: Percentage responding on LSD lever at dose 0.5 mg/kg. It counts as functional. The method in brief:
as §1

The test system of assay [7] is Rattus norvegicus. Put plainly: Number of rats responding on LSD lever/number of rats treated at dose 4.0 mg/kg; 8/8. The assay is classed as functional, organism-based. On the set-up: dose 4 mg/kg. The method in brief: as §1
The subject of assay [8] is Rattus norvegicus. Nature of the assay: Number of rats responding on LSD lever/number of rats treated at dose 2.0 mg/kg; 6/8. The assay is classed as functional, organism-based. On the set-up: dose 2 mg/kg. In a few lines:
as §1

The test system of assay [9] is Rattus norvegicus. Nature of the assay: Number of rats responding on LSD lever/number of rats treated at dose 1.0 mg/kg; 4/8. It counts as functional, organism-based. On the set-up: dose 1 mg/kg. The method in brief: as §1
Assay [10] deals with Rattus norvegicus. Put plainly: Number of rats responding on LSD lever/number of rats treated at dose 0.5 mg/kg; 1/8. The assay is classed as functional, organism-based. On the set-up: dose 0.5 mg/kg. In a few lines:
as §1

Assay [11] has as its system Rattus norvegicus. Put plainly: Percentage responding on LSD lever at dose 1.0 mg/kg. It counts as functional. In a few lines: as §1
For assay [12], the system named is Rattus norvegicus. Put plainly: Number of rats responding on LSD lever/number of rats treated at dose 3.0 mg/kg; 8/10. The assay is classed as functional, organism-based. On the set-up: dose 3 mg/kg. The method in brief:
as §1

Assay [13] deals with Rattus norvegicus. Nature of the assay: Percentage responding on LSD lever at dose 3.0 mg/kg. The assay is classed as functional. The method in brief:
as §1

Assay [14] relates to Rattus norvegicus. Put plainly: Percentage responding on LSD lever at dose 0.25 mg/kg. It counts as functional. The method in brief: as §1
In assay [15] the test system is Rattus norvegicus. Put plainly: Number of rats responding on LSD lever/number of rats treated at dose 8.0 mg/kg; 6/8. The assay is classed as functional, organism-based. On the set-up: dose 8 mg/kg. In a few lines: as §1
Assay [16] concerns Rattus norvegicus. Put plainly: Number of rats responding on LSD lever/number of rats treated at dose 10.0 mg/kg; 10/12. The assay is classed as functional, organism-based. Further details: dose 10 mg/kg. The method in brief:
as §1

In assay [17] the test system is Rattus norvegicus. Nature of the assay: Number of rats responding on LSD lever/number of rats treated at dose 4.0 mg/kg; 5/8. On the set-up: dose 4 mg/kg. It counts as functional, organism-based. In a few lines: as §1
Assay [18] has as its system Rattus norvegicus. Put plainly: Percentage responding on LSD lever at dose 10.0 mg/kg. The assay is classed as functional. The method in brief: as §1
The test system of assay [19] is Rattus norvegicus. Put plainly: Number of rats responding on LSD lever/number of rats treated at dose 1.0 mg/kg; 1/8. It counts as functional, organism-based. On the set-up: dose 1 mg/kg. The method in brief: as §1
Assay [20] has as its system Rattus norvegicus. Nature of the assay: Number of rats responding on LSD lever/number of rats treated at dose 0.25 mg/kg; 1/8. The assay is classed as functional, organism-based. On the set-up: dose 0.25 mg/kg. The method in brief: as §1

With `COc1cc2c(cc1CC(C)N)OC(C)C2` (stereo not drawn), the Responding in assay [1] was determined as 0%; in assay [3], 38%; in assay [4], 88%; in assay [5], 63%; in assay [6], 0%. For the same compound, the ED50 (usually the dose that gives a 50% effect, or the effect in half of the subjects) in [2] was found to be 5.5 mg/kg.
For the compound `COc1cc2c(cc1CC(C)N)OCO2` (stereo not drawn), the outcome in assay [7] and in assay [12] was Active. Moreover, the Responding in [1] is listed as 75%; in assay [3], 100%; in assay [6], 13%; in assay [11], 50%; in assay [13] it was 80%. In addition, the Activity result in [8] and in assay [9] was “Weak activity” in each case. The compound also returned an ED50 in [2] of 1.71 mg/kg. Moreover, the outcome in [10] was inactive.
In the case of `COc1cc2c(cc1CC(C)N)OCC2` (stereo not drawn), the ED50 in assay [2] came out at 2.12 mg/kg. The Responding in [14] is on record as 13%; in assay [3], 63%; in assay [18] it was 83%; in [5], 75%; in assay [11], 13%. For the same compound, the Activity result in [15] and in [17] was “Weak activity” throughout. The outcome in assay [16] was Active. Further, the result in [19] and in [20] was inactive.

These data come from ChEMBL document CHEMBL1123406, “Synthesis and evaluation of 2,3-dihydrobenzofuran analogues of the hallucinogen 1-(2,5-dimethoxy-4-methylphenyl)-2-aminopropane: drug discrimination studies in rats” (1986).
